Experimental data as given in ChEMBL document CHEMBL2424622, “Development of amino-pyrimidine inhibitors of c-Jun N-terminal kinase (JNK): kinase profiling guided optimization of a 1,2,3-benzotriazole lead” (Bioorg Med Chem Lett, 2013).

Columns and labels:
[1] = molecular target: Mitogen-activated protein kinase kinase kinase kinase 5 (Homo sapiens) (UniProt Q9Y4K4); assay: Competitive binding affinity to MAP4K5 (unknown origin) at 10 uM in presence of ATP relative to control
Method in brief: (§1)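 In vitro ATP-site competition binding assay, part of profiling against a diverse panel of 128 kinases. Each compound was tested at a single concentration of 10 µM. Kinome selectivity was summarized as S15 selectivity scores.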

[2] = molecular target: Serine/threonine-protein kinase MARK2 (Homo sapiens) (UniProt Q7KZI7); assay: Competitive binding affinity to MARK2 (unknown origin) at 10 uM in presence of ATP relative to control
Method in brief: (§2)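 In vitro ATP-site competition binding assay across a diverse panel of 128 kinases, with compound tested at a single concentration. Kinase selectivity scores (S15) were calculated from the panel profiles.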

[3] = molecular target: High affinity nerve growth factor receptor (Homo sapiens) (UniProt P04629); assay: Competitive binding affinity to TRKA (unknown origin) at 10 uM in presence of ATP relative to control; method in brief: as §2
[4] = molecular target: Casein kinase I isoform epsilon (Homo sapiens) (UniProt P49674); assay: Competitive binding affinity to CSNK1E (unknown origin) at 10 uM in presence of ATP relative to control
[5] = molecular target: T1, Phosphorylase b kinase gamma catalytic chain, liver/testis isoform (Homo sapiens) (UniProt P15735); assay: Competitive binding affinity to PHKG2 (unknown origin) at 10 uM in presence of ATP relative to control; method in brief: as §2
T1 sequence (whole entry): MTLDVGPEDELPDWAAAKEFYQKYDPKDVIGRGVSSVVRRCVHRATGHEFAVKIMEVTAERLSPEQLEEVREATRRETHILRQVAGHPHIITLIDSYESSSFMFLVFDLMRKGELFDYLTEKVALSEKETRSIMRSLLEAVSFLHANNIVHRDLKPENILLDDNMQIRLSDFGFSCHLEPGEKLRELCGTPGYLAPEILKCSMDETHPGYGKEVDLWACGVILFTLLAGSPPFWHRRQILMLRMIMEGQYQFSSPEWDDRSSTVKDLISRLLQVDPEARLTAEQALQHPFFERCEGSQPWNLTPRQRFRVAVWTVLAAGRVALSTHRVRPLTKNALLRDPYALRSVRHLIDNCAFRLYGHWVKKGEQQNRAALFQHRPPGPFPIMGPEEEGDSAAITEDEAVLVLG

[6] = molecular target: Mitogen-activated protein kinase kinase kinase 4 (Homo sapiens) (UniProt Q9Y6R4); assay: Competitive binding affinity to MAP3K4 (unknown origin) at 10 uM in presence of ATP relative to control; method in brief: as §1
[7] = molecular target: BMP-2-inducible protein kinase (Homo sapiens) (UniProt Q9NSY1); assay: Competitive binding affinity to BIKE (unknown origin) at 10 uM in presence of ATP relative to control
[8] = molecular target: Calcium/calmodulin-dependent protein kinase type II subunit beta (Homo sapiens) (UniProt Q13554); assay: Competitive binding affinity to CAMK2B (unknown origin) at 10 uM in presence of ATP relative to control
[9] = molecular target: RAF proto-oncogene serine/threonine-protein kinase (Homo sapiens) (UniProt P04049); assay: Competitive binding affinity to RAF1 (unknown origin) at 10 uM in presence of ATP relative to control; method in brief: as §2
[10] = molecular target: Myosin light chain kinase 2, skeletal/cardiac muscle (Homo sapiens) (UniProt Q9H1R3); assay: Competitive binding affinity to MYLK2 (unknown origin) at 10 uM in presence of ATP relative to control; method in brief: as §2
[11] = molecular target: Tyrosine-protein kinase Lck (Homo sapiens) (UniProt P06239); assay: Competitive binding affinity to LCK (unknown origin) at 10 uM in presence of ATP relative to control; method in brief: as §1
[12] = molecular target: Calcium/calmodulin-dependent protein kinase kinase 2 (Homo sapiens) (UniProt Q96RR4); assay: Competitive binding affinity to CAMKK2 (unknown origin) at 10 uM in presence of ATP relative to control
[13] = molecular target: Receptor-type tyrosine-protein kinase FLT3 (Homo sapiens) (UniProt P36888); assay: Competitive binding affinity to FLT3 (unknown origin) at 10 uM in presence of ATP relative to control; method in brief: as §1
[14] = molecular target: T2, Ephrin type-B receptor 1 (Homo sapiens) (UniProt P54762); assay: Competitive binding affinity to EPHB1 (unknown origin) at 10 uM in presence of ATP relative to control; method in brief: as §1
T2 sequence (whole entry): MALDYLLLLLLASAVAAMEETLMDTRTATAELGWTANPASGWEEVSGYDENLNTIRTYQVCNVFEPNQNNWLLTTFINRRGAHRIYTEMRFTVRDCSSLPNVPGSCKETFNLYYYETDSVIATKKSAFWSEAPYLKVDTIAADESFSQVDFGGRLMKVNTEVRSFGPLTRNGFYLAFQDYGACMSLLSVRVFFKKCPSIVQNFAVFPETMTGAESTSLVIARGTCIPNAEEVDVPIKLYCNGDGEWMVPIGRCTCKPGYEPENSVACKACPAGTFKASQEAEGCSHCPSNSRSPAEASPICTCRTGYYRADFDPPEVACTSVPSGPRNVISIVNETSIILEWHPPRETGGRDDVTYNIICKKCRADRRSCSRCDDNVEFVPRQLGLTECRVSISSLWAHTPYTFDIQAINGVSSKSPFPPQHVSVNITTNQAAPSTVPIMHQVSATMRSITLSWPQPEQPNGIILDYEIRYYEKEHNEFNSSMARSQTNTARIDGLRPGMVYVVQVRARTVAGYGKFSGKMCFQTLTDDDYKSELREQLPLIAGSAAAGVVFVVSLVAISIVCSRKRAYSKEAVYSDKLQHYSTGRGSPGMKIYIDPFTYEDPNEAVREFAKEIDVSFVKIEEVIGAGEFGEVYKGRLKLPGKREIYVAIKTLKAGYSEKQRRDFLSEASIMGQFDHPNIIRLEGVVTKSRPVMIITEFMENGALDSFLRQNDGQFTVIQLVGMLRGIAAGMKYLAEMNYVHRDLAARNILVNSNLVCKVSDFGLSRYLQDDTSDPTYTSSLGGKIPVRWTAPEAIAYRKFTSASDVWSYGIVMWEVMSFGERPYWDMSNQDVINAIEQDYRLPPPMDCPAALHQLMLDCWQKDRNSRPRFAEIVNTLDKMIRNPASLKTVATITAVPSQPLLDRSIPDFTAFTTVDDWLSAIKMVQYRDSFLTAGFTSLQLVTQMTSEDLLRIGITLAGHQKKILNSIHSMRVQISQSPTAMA

[15] = molecular target: Tyrosine-protein kinase ABL1 (Homo sapiens) (UniProt P00519); assay: Competitive binding affinity to ABL1 (unknown origin) at 10 uM in presence of ATP relative to control
[16] = molecular target: Serine/threonine-protein kinase pim-2 (Homo sapiens) (UniProt Q9P1W9); assay: Competitive binding affinity to PIM2 (unknown origin) at 10 uM in presence of ATP relative to control
Method in brief: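 In vitro ATP-site competition binding assay across a diverse panel of 128 kinases, with each compound tested at a single concentration. Kinase binding is expressed relative to control.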

[17] = molecular target: TRAF2 and NCK-interacting protein kinase (Homo sapiens) (UniProt Q9UKE5); assay: Competitive binding affinity to TNIK (unknown origin) at 10 uM in presence of ATP relative to control; method in brief: as §2

Serine/threonine-protein kinase pim-2 (Homo sapiens), sequence (Q9P1W9 whole entry, looked up): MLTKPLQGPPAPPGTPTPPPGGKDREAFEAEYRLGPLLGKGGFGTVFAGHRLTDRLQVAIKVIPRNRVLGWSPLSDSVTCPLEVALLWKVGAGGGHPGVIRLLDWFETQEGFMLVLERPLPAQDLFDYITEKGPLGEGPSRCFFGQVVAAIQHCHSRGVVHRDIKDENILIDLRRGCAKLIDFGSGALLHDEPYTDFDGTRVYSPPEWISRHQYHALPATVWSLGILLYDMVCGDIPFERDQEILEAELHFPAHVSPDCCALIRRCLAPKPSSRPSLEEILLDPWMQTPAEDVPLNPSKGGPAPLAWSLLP
Calcium/calmodulin-dependent protein kinase kinase 2 (Homo sapiens), sequence (Q96RR4 2-588 limits assumed): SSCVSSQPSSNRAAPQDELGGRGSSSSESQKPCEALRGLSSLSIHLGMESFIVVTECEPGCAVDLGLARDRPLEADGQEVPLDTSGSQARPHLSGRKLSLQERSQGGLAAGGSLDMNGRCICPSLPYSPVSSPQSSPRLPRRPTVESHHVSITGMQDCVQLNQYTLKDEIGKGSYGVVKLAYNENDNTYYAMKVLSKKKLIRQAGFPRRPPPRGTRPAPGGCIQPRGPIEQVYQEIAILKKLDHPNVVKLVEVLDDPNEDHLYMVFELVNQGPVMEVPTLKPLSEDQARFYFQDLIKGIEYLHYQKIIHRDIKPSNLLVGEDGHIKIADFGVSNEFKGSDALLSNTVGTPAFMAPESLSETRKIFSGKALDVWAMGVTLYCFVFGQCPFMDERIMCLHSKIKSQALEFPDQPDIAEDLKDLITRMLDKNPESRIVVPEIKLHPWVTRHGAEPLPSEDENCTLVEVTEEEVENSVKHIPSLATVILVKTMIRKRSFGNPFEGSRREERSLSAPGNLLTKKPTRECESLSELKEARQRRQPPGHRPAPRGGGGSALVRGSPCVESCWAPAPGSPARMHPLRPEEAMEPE
Mitogen-activated protein kinase kinase kinase kinase 5 (Homo sapiens), sequence (Q9Y4K4 whole entry, looked up): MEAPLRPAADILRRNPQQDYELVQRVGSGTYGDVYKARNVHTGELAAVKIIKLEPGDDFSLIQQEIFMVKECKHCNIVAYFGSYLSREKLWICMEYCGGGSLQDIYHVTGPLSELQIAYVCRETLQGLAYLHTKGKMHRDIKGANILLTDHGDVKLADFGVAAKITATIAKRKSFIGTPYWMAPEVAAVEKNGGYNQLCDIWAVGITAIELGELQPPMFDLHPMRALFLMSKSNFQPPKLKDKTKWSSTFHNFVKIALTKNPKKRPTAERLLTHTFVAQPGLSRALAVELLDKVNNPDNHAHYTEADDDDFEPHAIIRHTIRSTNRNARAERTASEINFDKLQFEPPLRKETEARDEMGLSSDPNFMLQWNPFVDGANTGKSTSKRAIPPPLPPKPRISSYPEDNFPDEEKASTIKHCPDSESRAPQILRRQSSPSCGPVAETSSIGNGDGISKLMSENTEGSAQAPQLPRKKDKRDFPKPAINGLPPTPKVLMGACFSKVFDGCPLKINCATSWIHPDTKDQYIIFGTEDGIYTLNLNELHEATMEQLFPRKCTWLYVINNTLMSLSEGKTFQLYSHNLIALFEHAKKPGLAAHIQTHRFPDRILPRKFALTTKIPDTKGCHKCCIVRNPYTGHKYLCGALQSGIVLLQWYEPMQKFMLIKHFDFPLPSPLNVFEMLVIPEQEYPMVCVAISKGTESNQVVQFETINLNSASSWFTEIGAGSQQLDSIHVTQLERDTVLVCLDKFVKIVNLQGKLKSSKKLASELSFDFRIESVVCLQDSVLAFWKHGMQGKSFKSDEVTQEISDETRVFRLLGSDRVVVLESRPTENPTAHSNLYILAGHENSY
High affinity nerve growth factor receptor (Homo sapiens), sequence (P04629 33-796 limits assumed): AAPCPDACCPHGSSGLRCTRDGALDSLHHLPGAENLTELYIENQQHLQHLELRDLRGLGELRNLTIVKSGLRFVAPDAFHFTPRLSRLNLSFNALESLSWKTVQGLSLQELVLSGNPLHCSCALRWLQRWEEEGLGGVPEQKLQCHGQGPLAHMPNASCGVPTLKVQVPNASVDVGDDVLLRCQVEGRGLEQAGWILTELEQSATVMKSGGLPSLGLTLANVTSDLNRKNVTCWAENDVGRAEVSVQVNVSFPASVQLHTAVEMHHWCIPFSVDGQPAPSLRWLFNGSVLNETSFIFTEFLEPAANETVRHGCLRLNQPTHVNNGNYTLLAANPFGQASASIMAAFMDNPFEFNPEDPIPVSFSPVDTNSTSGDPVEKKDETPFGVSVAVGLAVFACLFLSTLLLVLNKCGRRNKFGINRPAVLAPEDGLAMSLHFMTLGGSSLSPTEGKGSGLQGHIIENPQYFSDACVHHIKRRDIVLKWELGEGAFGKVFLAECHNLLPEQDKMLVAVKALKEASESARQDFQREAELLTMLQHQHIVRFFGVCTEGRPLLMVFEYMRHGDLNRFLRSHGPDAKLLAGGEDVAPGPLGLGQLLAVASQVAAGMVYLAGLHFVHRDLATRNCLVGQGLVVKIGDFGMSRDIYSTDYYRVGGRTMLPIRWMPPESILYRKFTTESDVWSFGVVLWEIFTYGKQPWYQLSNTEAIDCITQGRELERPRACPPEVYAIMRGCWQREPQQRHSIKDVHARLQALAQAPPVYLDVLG
Tyrosine-protein kinase Lck (Homo sapiens), sequence (P06239 2-509 limits assumed): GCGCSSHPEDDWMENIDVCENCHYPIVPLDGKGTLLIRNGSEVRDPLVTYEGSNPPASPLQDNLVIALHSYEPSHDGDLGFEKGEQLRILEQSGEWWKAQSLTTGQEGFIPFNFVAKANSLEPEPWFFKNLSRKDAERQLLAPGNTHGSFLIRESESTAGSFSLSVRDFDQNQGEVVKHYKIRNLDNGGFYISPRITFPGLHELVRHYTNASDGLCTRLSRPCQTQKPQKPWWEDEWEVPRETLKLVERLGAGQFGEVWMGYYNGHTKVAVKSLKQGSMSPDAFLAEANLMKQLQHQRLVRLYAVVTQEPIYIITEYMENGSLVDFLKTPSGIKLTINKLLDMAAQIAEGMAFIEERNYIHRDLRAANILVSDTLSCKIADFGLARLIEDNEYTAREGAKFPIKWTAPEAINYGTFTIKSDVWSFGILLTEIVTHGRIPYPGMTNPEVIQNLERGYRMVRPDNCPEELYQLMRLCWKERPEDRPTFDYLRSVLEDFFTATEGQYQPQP
Myosin light chain kinase 2, skeletal/cardiac muscle (Homo sapiens), sequence (Q9H1R3 whole entry): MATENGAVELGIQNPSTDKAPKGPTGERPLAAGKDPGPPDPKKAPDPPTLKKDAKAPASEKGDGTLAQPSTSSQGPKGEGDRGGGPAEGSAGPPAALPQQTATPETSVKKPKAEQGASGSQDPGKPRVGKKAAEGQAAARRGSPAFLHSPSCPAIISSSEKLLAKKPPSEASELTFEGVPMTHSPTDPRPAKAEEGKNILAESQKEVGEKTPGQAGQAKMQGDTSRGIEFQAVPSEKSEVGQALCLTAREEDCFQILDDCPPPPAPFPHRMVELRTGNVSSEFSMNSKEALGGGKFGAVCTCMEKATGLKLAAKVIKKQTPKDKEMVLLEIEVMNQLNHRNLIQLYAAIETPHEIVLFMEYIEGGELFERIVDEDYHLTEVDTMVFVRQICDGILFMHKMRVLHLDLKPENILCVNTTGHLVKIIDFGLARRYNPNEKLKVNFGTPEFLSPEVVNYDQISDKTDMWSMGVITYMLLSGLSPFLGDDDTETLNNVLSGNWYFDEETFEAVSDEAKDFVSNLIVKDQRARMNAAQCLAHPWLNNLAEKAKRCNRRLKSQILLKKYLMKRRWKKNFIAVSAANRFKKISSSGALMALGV
BMP-2-inducible protein kinase (Homo sapiens), sequence (Q9NSY1 whole entry, looked up): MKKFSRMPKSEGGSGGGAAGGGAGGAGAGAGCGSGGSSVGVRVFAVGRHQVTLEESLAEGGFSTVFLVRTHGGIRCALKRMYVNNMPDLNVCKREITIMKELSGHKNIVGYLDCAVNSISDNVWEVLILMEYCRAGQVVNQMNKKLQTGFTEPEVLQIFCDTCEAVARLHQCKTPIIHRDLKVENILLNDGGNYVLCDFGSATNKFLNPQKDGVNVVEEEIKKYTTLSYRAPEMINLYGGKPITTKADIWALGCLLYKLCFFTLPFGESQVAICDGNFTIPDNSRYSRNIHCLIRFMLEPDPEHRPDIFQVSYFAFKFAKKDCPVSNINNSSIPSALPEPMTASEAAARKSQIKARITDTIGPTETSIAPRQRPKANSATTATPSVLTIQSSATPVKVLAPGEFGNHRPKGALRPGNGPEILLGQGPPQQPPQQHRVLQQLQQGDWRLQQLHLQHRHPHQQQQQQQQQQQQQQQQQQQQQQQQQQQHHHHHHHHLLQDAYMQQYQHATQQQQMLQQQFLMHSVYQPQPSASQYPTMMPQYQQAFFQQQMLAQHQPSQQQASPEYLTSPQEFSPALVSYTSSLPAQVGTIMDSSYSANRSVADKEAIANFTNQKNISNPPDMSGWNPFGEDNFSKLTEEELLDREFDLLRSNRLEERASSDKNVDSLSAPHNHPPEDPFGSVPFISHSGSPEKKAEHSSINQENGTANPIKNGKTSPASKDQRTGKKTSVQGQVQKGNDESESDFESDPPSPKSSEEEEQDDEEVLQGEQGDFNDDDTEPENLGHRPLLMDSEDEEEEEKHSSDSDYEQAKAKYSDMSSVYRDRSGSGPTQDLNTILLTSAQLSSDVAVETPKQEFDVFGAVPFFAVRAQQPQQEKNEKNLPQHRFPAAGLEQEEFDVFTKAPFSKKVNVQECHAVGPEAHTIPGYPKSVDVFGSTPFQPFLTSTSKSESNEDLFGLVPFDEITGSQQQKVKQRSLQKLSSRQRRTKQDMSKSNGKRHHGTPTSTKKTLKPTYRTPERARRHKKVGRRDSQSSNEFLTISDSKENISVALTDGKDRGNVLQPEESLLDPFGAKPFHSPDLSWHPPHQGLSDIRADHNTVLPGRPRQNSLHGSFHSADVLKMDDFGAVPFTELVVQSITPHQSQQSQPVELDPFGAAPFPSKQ

Row | inhibition [1] [%] | inhibition [2] [%] | inhibition [3] [%] | inhibition [4] [%] | inhibition [5] [%] | inhibition [6] [%] | inhibition [7] [%] | inhibition [8] [%] | inhibition [9] [%] | inhibition [10] [%] | inhibition [11] [%] | inhibition [12] [%] | inhibition [13] [%] | inhibition [14] [%] | inhibition [15] [%] | inhibition [16] [%] | inhibition [17] [%] | Compound
1 | < 50 | < 50 | < 50 | 94 | < 50 | < 50 | 81 | 87 | < 50 | < 50 | < 50 | 65 | 95 | < 50 | < 50 | 99 | 79 | O[C@H]1CC[C@H](Nc2nccc(-n3ncc4ccccc43)n2)CC1
2 | < 50 | 78 | < 50 | 100 | 100 | 84 | 99 | < 50 | < 50 | 73 | 81 | 86 | 92 | 73 | < 50 | 99 | 92 | N[C@H]1CC[C@H](Nc2nccc(-n3nnc4ccccc43)n2)CC1
3 | < 50 | < 50 | < 50 | 100 | 83 | < 50 | 86 | 67 | < 50 | < 50 | 65 | 72 | 88 | < 50 | < 50 | 98 | < 50 | O[C@H]1CC[C@H](Nc2nccc(-n3nnc4ccccc43)n2)CC1

The remaining lines, values behind:

Row | Compound | inhibition [1] [%] | inhibition [2] [%] | inhibition [3] [%] | inhibition [4] [%] | inhibition [5] [%] | inhibition [6] [%] | inhibition [7] [%] | inhibition [8] [%] | inhibition [9] [%] | inhibition [10] [%] | inhibition [11] [%] | inhibition [12] [%] | inhibition [13] [%] | inhibition [14] [%] | inhibition [15] [%] | inhibition [16] [%] | inhibition [17] [%]
4 | O[C@H]1CC[C@H](Nc2nccc(-n3ccc4ccccc43)n2)CC1 | < 50 | < 50 | < 50 | 85 | < 50 | < 50 | < 50 | 80 | < 50 | < 50 | < 50 | < 50 | 85 | < 50 | < 50 | 86 | < 50
5 | O[C@H]1CC[C@H](Nc2nccc(-c3n[nH]c4ccccc34)n2)CC1 | 99 | 88 | 99 | 100 | 90 | 100 | 99 | 88 | < 50 | 84 | 87 | 84 | < 50 | < 50 | < 50 | 100 | 99
6 | O=C([C@H]1CC[C@H](Nc2nccc(-n3nnc4ccccc43)n2)CC1)N1CCOCC1 | < 50 | < 50 | < 50 | 95 | < 50 | < 50 | 87 | < 50 | < 50 | < 50 | 70 | 75 | < 50 | < 50 | 92 | 78 | < 50
